Measured values published in the array DNA melting data of Ke et al. (doi:10.1101/2024.01.08.574731).

How the values were obtained:
[1] = folding enthalpy; higher = less favourable; fluorescence melt of hairpins on a sequencing array, two-state fit; conditions: sodium 0.088 M
Procedure, shortened: (§1)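 On a sequenced MiSeq flow cell, library hairpins with annealed Cy3 and quencher oligos were imaged for Cy3 fluorescence in 2.5 °C steps up to 60 °C, in 50 mM Na-HEPES pH 8.0, 25 mM NaCl. Normalisation used pre-quench Cy3 and control constructs. Bootstrapped two-state fits gave melting temperature and folding enthalpy, combined by inverse variance across four replicates and with fitted temperatures raised by 9.35 °C to match UV melts.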

[2] = melting temperature; fluorescence melt of hairpins on a sequencing array, two-state fit, raised by 9.35 °C to match UV melts; conditions: sodium 0.088 M
Procedure, shortened: as §1

Sequence: GATCACAAACGTGATC ((((((....))))))
- folding enthalpy [1]: -33.2 kcal/mol
- Tm [2]: 55.6 °C

Sequence: GATCACAAAGGTGATC ((((((....))))))
- folding enthalpy [1]: -32.8 kcal/mol
- Tm [2]: 53.6 °C

Sequence: GATCACAAATGTGATC ((((((....))))))
- folding enthalpy [1]: -33.4 kcal/mol
- Tm [2]: 55.5 °C

Sequence: GATCACAACGTGATC ((((((...))))))
- folding enthalpy [1]: -34.4 kcal/mol
- Tm [2]: 61.3 °C

Sequence: GATCACAAGCGTGATC ((((((....))))))
- folding enthalpy [1]: -37.6 kcal/mol
- Tm [2]: 56.6 °C

Sequence: GATCACAATAGTGATC ((((((....))))))
- folding enthalpy [1]: -38.3 kcal/mol
- Tm [2]: 60.8 °C

Sequence: GATCACAATGGTGATC ((((((....))))))
- folding enthalpy [1]: -35.1 kcal/mol
- Tm [2]: 55.3 °C

Sequence: GATCACACAGTGATC ((((((...))))))
- folding enthalpy [1]: -38.1 kcal/mol
- Tm [2]: 58.8 °C

Sequence: GATCACACCAGTGATC ((((((....))))))
- folding enthalpy [1]: -38.6 kcal/mol
- Tm [2]: 59 °C

Sequence: GATCACACCGGTGATC ((((((....))))))
- folding enthalpy [1]: -39.3 kcal/mol
- Tm [2]: 57.3 °C

Sequence: GATCACACGAGTGATC ((((((....))))))
- folding enthalpy [1]: -43.6 kcal/mol
- Tm [2]: 56.4 °C

Sequence: GATCACACGCGTGATC ((((((....))))))
- folding enthalpy [1]: -38.6 kcal/mol
- Tm [2]: 58.5 °C

Sequence: GATCACACGGGTGATC ((((((....))))))
- folding enthalpy [1]: -35.5 kcal/mol
- Tm [2]: 57.1 °C

Sequence: GATCACACTCGTGATC ((((((....))))))
- folding enthalpy [1]: -40.6 kcal/mol
- Tm [2]: 57.4 °C

Sequence: GATCACAGCAGTGATC ((((((....))))))
- folding enthalpy [1]: -40.3 kcal/mol
- Tm [2]: 59.5 °C

Sequence: GATCACAGCTGTGATC ((((((....))))))
- folding enthalpy [1]: -41.9 kcal/mol
- Tm [2]: 59 °C

Sequence: GATCACATAAGTGATC ((((((....))))))
- folding enthalpy [1]: -39.3 kcal/mol
- Tm [2]: 58.9 °C

Sequence: GATCACATGGGTGATC ((((((....))))))
- folding enthalpy [1]: -45.1 kcal/mol
- Tm [2]: 56.4 °C

Sequence: GATCACATGGTGATC ((((((...))))))
- folding enthalpy [1]: -37 kcal/mol
- Tm [2]: 61.1 °C

Sequence: GATCACATGTGTGATC ((((((....))))))
- folding enthalpy [1]: -43.2 kcal/mol
- Tm [2]: 57.2 °C

Sequence: GATCACATTAGTGATC ((((((....))))))
- folding enthalpy [1]: -45 kcal/mol
- Tm [2]: 59.2 °C

Sequence: GATCACCACGTGATC ((((((...))))))
- folding enthalpy [1]: -38.5 kcal/mol
- Tm [2]: 58.9 °C

Sequence: GATCACCCAGTGATC ((((((...))))))
- folding enthalpy [1]: -38.1 kcal/mol
- Tm [2]: 57.2 °C

Sequence: GATCACCCCTGTGATC ((((((....))))))
- folding enthalpy [1]: -47.6 kcal/mol
- Tm [2]: 55.6 °C

Sequence: GATCACCCGAGTGATC ((((((....))))))
- folding enthalpy [1]: -41.3 kcal/mol
- Tm [2]: 57 °C

Sequence: GATCACCCGCGTGATC ((((((....))))))
- folding enthalpy [1]: -48.3 kcal/mol
- Tm [2]: 54.5 °C

Sequence: GATCACCCTTGTGATC ((((((....))))))
- folding enthalpy [1]: -43.7 kcal/mol
- Tm [2]: 54.9 °C

Sequence: GATCACCGAGGTGATC ((((((....))))))
- folding enthalpy [1]: -46.8 kcal/mol
- Tm [2]: 63.5 °C

Sequence: GATCACCGCAGTGATC ((((((....))))))
- folding enthalpy [1]: -40 kcal/mol
- Tm [2]: 59 °C

Sequence: GATCACCTCAGTGATC ((((((....))))))
- folding enthalpy [1]: -42.3 kcal/mol
- Tm [2]: 59.6 °C

Sequence: GATCACGAAAGTGAGATC ((((((....)))..)))
- folding enthalpy [1]: -17 kcal/mol
- Tm [2]: 48.5 °C

Sequence: GATCACGAAAGTGATATC ((((((....)))..)))
- folding enthalpy [1]: -17.3 kcal/mol
- Tm [2]: 50.5 °C

Sequence: GATCACGAAAGTGTTATC ((((((....)))..)))
- folding enthalpy [1]: -9.57 kcal/mol
- Tm [2]: 28.4 °C

Sequence: GATCACGAGCGTGATC ((((((....))))))
- folding enthalpy [1]: -39.5 kcal/mol
- Tm [2]: 59.1 °C

Sequence: GATCACGAGTGTGATC ((((((....))))))
- folding enthalpy [1]: -37.7 kcal/mol
- Tm [2]: 56.3 °C

Sequence: GATCACGATCGTGATC ((((((....))))))
- folding enthalpy [1]: -47.4 kcal/mol
- Tm [2]: 59.6 °C

Sequence: GATCACGCGAGTGATC ((((((....))))))
- folding enthalpy [1]: -33.8 kcal/mol
- Tm [2]: 68.8 °C

Sequence: GATCACGCGGGTGATC ((((((....))))))
- folding enthalpy [1]: -32 kcal/mol
- Tm [2]: 57.1 °C

Sequence: GATCACGCTGGTGATC ((((((....))))))
- folding enthalpy [1]: -42.5 kcal/mol
- Tm [2]: 58.2 °C

Sequence: GATCACGGAAACGCGATC ((((.((....)).))))
- folding enthalpy [1]: -34.3 kcal/mol
- Tm [2]: 48.2 °C

Sequence: GATCACGGAAACGTGGTC ((.((((....)))).))
- folding enthalpy [1]: -38.7 kcal/mol
- Tm [2]: 53.8 °C

Sequence: GATCACGGAAGTGATC ((((((....))))))
- folding enthalpy [1]: -29.3 kcal/mol
- Tm [2]: 68.9 °C

Sequence: GATCACGGTCGTGATC ((((((....))))))
- folding enthalpy [1]: -39.6 kcal/mol
- Tm [2]: 60.7 °C

Sequence: GATCACGTCCGTGATC ((((((....))))))
- folding enthalpy [1]: -41.6 kcal/mol
- Tm [2]: 61.1 °C

Sequence: GATCACTAAGTGATC ((((((...))))))
- folding enthalpy [1]: -33.9 kcal/mol
- Tm [2]: 55.2 °C

Sequence: GATCACTAATGTGATC ((((((....))))))
- folding enthalpy [1]: -35.2 kcal/mol
- Tm [2]: 55.1 °C

Sequence: GATCACTAGAGTGATC ((((((....))))))
- folding enthalpy [1]: -40.8 kcal/mol
- Tm [2]: 56.4 °C

Sequence: GATCACTCACGTGATC ((((((....))))))
- folding enthalpy [1]: -41.5 kcal/mol
- Tm [2]: 55.8 °C
